Experimental findings from ChEMBL document CHEMBL2407084, “Novel imino sugar α-glucosidase inhibitors as antiviral compounds” (Bioorg Med Chem, 2013) are described below.

Activity calls are given as the source filed them. The rule behind the calls is not given here.

For data set [1], the system named is Bovine viral diarrhea virus 1. The data set is described as follows: Antiviral activity against Bovine viral diarrhea virus infected in MDBK cells assessed as reduction in viral infectivity at 10 uM treated for 24 hrs followed by compound washout followed by serially diluted compound treatment measured after 24 hrs by fluorescence microscopic analysis. It is filed as functional, organism-based. The method, boiled down: (§1)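 Supernatant from BVDV-infected MDBK cells (MOI 1, 24 h with compound) was clarified, and fivefold serial dilutions infected naive MDBK cells for 24 h. Cells were fixed in 4% paraformaldehyde, blocked in milk, permeabilised with Triton X-100, and probed with MAb103/105 against NS2/3 then FITC anti-mouse. DAPI counterstain. Foci counted by fluorescence microscopy to give FFU/ml relative to untreated control; three experiments, mean and SD.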

Data set [2] relates to Bovine viral diarrhea virus 1. The data set is described as follows: Antiviral activity against Bovine viral diarrhea virus infected in MDBK cells assessed as reduction in viral RNA level at 10 uM after 24 hrs by RT-PCR analysis. It counts as functional, organism-based. The method, boiled down: (§2)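 MDBK cells (1.75 10^6/well) infected with BVDV at MOI 1, then incubated with imino sugar for 24 h. Medium was clarified by centrifugation and viral RNA purified, then DNase-treated. SYBR green real-time RT-PCR used primers amplifying a 334-bp NS2 segment, 35 cycles. Copies were calibrated against a standard curve of serially diluted BVDV stock.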

Data set [3] concerns MDBK. The data set is described as follows: Inhibition of endoplasmic reticulum alpha-glucosidase 1 in MDBK cells assessed as accumulation of triglucosylated Man5GlcNAc1 after 24 hrs by NP-HPLC analysis relative to Man4GlcNAc1 level. It is filed as cell-based. To be noted: Bos taurus. The method, boiled down: (§3)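 Uninfected MDBK cells (1 10^6/well) were grown with a range of imino sugar concentrations for 24 h at 37 °C. Free oligosaccharides were extracted, labelled with 2-anthranilic acid, and purified on amide and ConA-Sepharose columns. They were separated by NP-HPLC. Peak areas of tri-glucosylated (glucosidase I) or mono-glucosylated (glucosidase II) Man5GlcNAc1 were expressed relative to Man4GlcNAc1. Mean and SD.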

Data set [4] deals with MDBK. The data set is described as follows: Inhibition of endoplasmic reticulum alpha-glucosidase 1 in MDBK cells assessed as accumulation of triglucosylated Man5GlcNAc1 after 24 hrs by NP-HPLC analysis. To be noted: Bos taurus. It counts as cell-based. The procedure, abridged: as §3
Data set [5] has as its system MDBK. The data set is described as follows: Inhibition of endoplasmic reticulum alpha-glucosidase 2 in MDBK cells assessed as accumulation of monoglucosylated Man5GlcNAc1 after 24 hrs by NP-HPLC analysis relative to Man4GlcNAc1 level. It counts as cell-based. The conditions noted are these: Bos taurus. The procedure, abridged:
as §3

In data set [6] the test system is MDBK. The data set is described as follows: Inhibition of endoplasmic reticulum alpha-glucosidase 2 in MDBK cells assessed as accumulation of monoglucosylated Man5GlcNAc1 after 24 hrs by NP-HPLC analysis. To be noted: Bos taurus. It counts as cell-based. The method, boiled down:
as §3

The nature of data set [7]: Cytotoxicity against MDBK cells after 72 hrs by MTS assay. It is filed as cell-based, Bos taurus. The conditions noted are these: cattle. The method, boiled down:
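MDBK cells (5 10^3/well) were plated for 24 h, then given fresh medium with a range of imino sugar concentrations for 72 h. MTS–phenazine methosulfate (20:1) was added for 1 h and absorbance read at 490 nm. Triplicates. CC50 is the concentration giving A490 at 50% of untreated controls.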

Data set [8] relates to MDBK. The data set is described as follows: Inhibition of BVDV endoplasmic reticulum alpha-glucosidase 2 infected in MDBK cells assessed as increase in E2 protein glucosylation at 100 uM after 24 hrs by Western blotting analysis. It counts as cell-based. To be noted: Bovine viral diarrhea virus 1.
Data set [9] has as its system MDBK. The data set is described as follows: Inhibition of BVDV endoplasmic reticulum alpha-glucosidase 1 infected in MDBK cells assessed as increase in E2 protein glucosylation at 100 uM after 24 hrs by Western blotting analysis. It counts as cell-based. The conditions noted are these: Bovine viral diarrhea virus 1.
In data set [10] the test system is Bovine viral diarrhea virus 1. The data set is described as follows: Antiviral activity against Bovine viral diarrhea virus infected in MDBK cells assessed as reduction in viral infectivity at 50 uM treated for 24 hrs followed by compound washout followed by serially diluted compound treatment measured after 24 hrs by fluorescence microscopic analysis. It is filed as functional, organism-based. The method, boiled down:
as §1

In data set [11] the test system is Bovine viral diarrhea virus 1. The data set is described as follows: Antiviral activity against Bovine viral diarrhea virus infected in MDBK cells assessed as reduction in viral RNA level at 50 uM after 24 hrs by RT-PCR analysis. It counts as functional, organism-based. The procedure, abridged:
as §2

Turning to `OC[C@@H]1[C@@H](O)[C@H](O)[C@@H](O)CN1CCCCCCCCn1cc(COCC23CC4CC(CC(C4)C2)C3)nn1`, the result in [1] and in [2] was Active. Also, the fold change (FC) in the data set on MDBK [3] amounted to 2; with MDBK [5], 5.4. Also, the INH with MDBK [4] is 25 µM. Besides, the Concentration giving inhibition with MDBK [6] worked out at 10 µM. The midpoint of cytotoxicity in data set [7], the CC50 at 72 h, lay at 51.7 µM.
As to `OC[C@@H]1[C@@H](O)[C@H](O)[C@@H](O)CN1CCCCCCCCCCn1cc(COCC23CC4CC(CC(C4)C2)C3)nn1`, the “activity call (active / not active)” value with MDBK [8] was “inactive”. Also, the “glucosidase I inhibition (active/not active)” value in the data set on MDBK [9] is “inactive”. For the same molecule, the outcome in data set [1] and in data set [2] was Active. In addition, the fold change (FC) was found to be 0.26 in the data set on MDBK [3] and 5.8 with MDBK [5]. Further, the INH in the data set with MDBK [4] stood at 10 µM. In addition, in the data set on MDBK [6], the Concentration giving inhibition is 5 µM. Moreover, half-maximal cytotoxicity in data set [7] (CC50 at 72 h) was put at 29.2 µM.
Turning to `OC[C@@H]1[C@@H](O)[C@H](O)[C@@H](O)CN1CCc1cn(CC23CC4CC(CC(C4)C2)C3)nn1`, the result in data set [10] and in data set [11] was Active. Also, in data set [2], the result was inactive. The fold change (FC) was 0.82 with MDBK [3] and 5.1 with MDBK [5]. Moreover, in the data set with MDBK [4], the INH was found to be 100 µM. Further, the Concentration giving inhibition in the data set on MDBK [6] is 100 µM. Besides, the CC50 at 72 h in data set [7] is above 250 µM.
As to `OC[C@@H]1[C@H](O)[C@H](O)[C@@H](O)CN1CCCCn1cc(COCC23CC4CC(CC(C4)C2)C3)nn1`, in the data set on MDBK [8], the “activity call (active / not active)” value is “inactive”. The result in [10] and in data set [1] was Active. Besides, the “glucosidase I inhibition (active/not active)” value in the data set with MDBK [9] is “inactive”. Besides, the inhibition result in the data set with MDBK [4] and with MDBK [6] was “inactive” throughout. In [7], this molecule had a CC50 at 72 h above 250 µM.
With `OC[C@@H]1[C@@H](O)[C@H](O)[C@@H](O)CN1Cc1cn(CC23CC4CC(CC(C4)C2)C3)nn1`, the result in data set [10] was Active. Also, the result in data set [2] was inactive. In addition, the fold change (FC) with MDBK [3] was 0.54; with MDBK [5], 3. The INH in the data set with MDBK [4] amounted to 100 µM. The Concentration giving inhibition in the data set on MDBK [6] turned out to be 100 µM. In data set [7], this molecule displayed a CC50 at 72 h above 250 µM.
`OC[C@@H]1[C@@H](O)[C@H](O)[C@@H](O)CN1CCCCCCn1cc(COCC23CC4CC(CC(C4)C2)C3)nn1`: the “activity call (active / not active)” value in the data set on MDBK [8] is “Active”. Further, the “glucosidase I inhibition (active/not active)” value in the data set on MDBK [9] was “Active”. The result in data set [1] was Active. For the same molecule, the fold change (FC) with MDBK [3] turned out to be 11.4; in the data set on MDBK [5], 8.3. Also, the INH in the data set with MDBK [4] came to 100 µM. The Concentration giving inhibition with MDBK [6] came to 10 µM. Moreover, it took 205 µM to reach half-maximal cytotoxicity in data set [7] (CC50 at 72 h).
With `OC[C@@H]1[C@@H](O)[C@H](O)[C@@H](O)CN1CCCCn1cc(COCC23CC4CC(CC(C4)C2)C3)nn1`, the “activity call (active / not active)” value with MDBK [8] is “inactive”. Further, the “glucosidase I inhibition (active/not active)” value in the data set with MDBK [9] is “inactive”. The result in data set [1] and in data set [2] was Active. The values for the fold change (FC) in the data set with MDBK [3] and in the data set with MDBK [5] were 1.52 and 6, respectively. Further, the INH in the data set on MDBK [4] turned out to be 100 µM. For the same molecule, the Concentration giving inhibition with MDBK [6] was 100 µM. In data set [7], the CC50 at 72 h was above 250 µM.
Regarding `OC[C@@H]1[C@@H](O)[C@H](O)[C@@H](O)CN1CCCCc1cn(CC23CC4CC(CC(C4)C2)C3)nn1`, the outcome in [10] and in data set [11] was Active. Also, in data set [2], the result was inactive. The fold change (FC) in the data set with MDBK [3] came to 1.44; in the data set on MDBK [5] it was 5.2. Moreover, the INH in the data set on MDBK [4] was 100 µM. Besides, the Concentration giving inhibition in the data set with MDBK [6] amounted to 50 µM. Also, the half-maximal cytotoxic concentration (CC50) at 72 h in [7] was above 250 µM.
